Screens: PubChem, Broad Institute
An excerpt weighted towards active compounds, which were near 0.7% of everything screened.
CaV13 ICDI inh: Disruptors of the CACNA1D IQ motif to Ca2+-dependent inactivation inhibitor domain association, primary screening, Förster resonance energy transfer in intact living …; AID 743397; inhibition, % at 12.3 µM; hit rate 0.098% among 340,000; HEK cells, CFP/YFP FRET ICDI-IQ, plate reader, 10 min; percent FRET-ratio fall versus neutral wells;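 active means mean replicate inhibition of at least 30% and at least 1% of replicates passing that level; inconclusive means only one of the two criteria is met; inactive means neither criterion is met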;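 further: 0% = median of the neutral control wells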
Glyco luc inh: N-linked glycosylation inhibition. D54 ERlucT glycosylation luciferase reporter, 24 h; percent of 100 nM tunicamycin response. reporter increase, % at 12.5 µM. hit rate 0.23% among 360,000;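 active means mean luciferase reporter signal, scaled so untreated is 0 and the glycosylation-blocking control 100, at or above a set limit in every replicate; inconclusive means mean reaches the limit but not every replicate does; inactive means mean below the limit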;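 further: luciferase carries N-glycosylation sites so blocking glycosylation raises the light; 0% = median of neutral control wells and 100% = median of 100 nM tunicamycin wells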
RAD54 inh: blocks human RAD54 Holliday junction branch migration. Q92698. FAM/BHQ fluorescence. inhibition, % at 10.4 µM. hit rate 0.14% among 360,000;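 active means mean normalized replicate activity at least 40 and at least half of replicates scoring 40 or more; inconclusive means only one of the two criteria met; inactive means mean below 40 and under half of replicates reaching 40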;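 further: 0% = median of neutral control wells and 100% = median of positive control wells; inhibitors cause a drop in the FAM fluorescence signal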
Target sequence (Q92698 whole entry, looked up): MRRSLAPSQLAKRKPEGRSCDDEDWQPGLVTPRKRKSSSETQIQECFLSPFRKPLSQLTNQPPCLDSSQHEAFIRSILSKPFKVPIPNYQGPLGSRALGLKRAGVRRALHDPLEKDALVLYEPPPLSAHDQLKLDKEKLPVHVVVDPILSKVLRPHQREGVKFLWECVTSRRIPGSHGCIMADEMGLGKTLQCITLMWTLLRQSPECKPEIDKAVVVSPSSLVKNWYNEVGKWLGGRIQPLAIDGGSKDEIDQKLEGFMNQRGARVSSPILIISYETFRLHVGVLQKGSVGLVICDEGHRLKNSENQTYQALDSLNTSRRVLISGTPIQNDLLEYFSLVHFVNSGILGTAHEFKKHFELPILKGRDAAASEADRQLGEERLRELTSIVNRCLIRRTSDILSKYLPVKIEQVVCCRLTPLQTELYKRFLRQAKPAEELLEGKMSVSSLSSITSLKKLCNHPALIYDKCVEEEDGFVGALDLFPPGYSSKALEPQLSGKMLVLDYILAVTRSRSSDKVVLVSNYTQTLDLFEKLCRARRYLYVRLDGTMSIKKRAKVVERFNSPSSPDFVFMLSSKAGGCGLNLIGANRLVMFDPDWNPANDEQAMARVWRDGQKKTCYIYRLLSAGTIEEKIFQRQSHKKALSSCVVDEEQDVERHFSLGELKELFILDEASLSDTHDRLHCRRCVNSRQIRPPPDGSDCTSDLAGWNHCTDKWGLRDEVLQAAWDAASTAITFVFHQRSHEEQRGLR
RAD52 inh: RAD52 (human) annealing inhibition. P43351. recombinant RAD52 DNA annealing, FRET fluorescence. inhibition, % at 18.7 µM. hit rate 0.46% among 360,000. AID 651710;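 active means every replicate showing at least 50% inhibition; inconclusive means mean inhibition at least 50% but not in every replicate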
FN deposit inh: fibronectin deposition inhibition | AH1F fibroblasts, Alexa488-fibronectin deposition fluorescence, overnight | inhibition, % at 12.6 µM | hit rate 0.086% among 350,000 | AID 743247;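 active means mean inhibition across replicates of 30% or more, regardless of how many single replicates reach that level; inconclusive means mean under 30% yet at least half of replicates reach 30%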;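 further: positive control wells lacked labelled fibronectin entirely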
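Test system: AH1F fibroblast monolayer depositing Alexa488-labelled fibronectin into matrix. Input: 10000 cells per well. Technique: fluorescence, ex 485 nm, em 525 nm. Buffer or medium: DMEM plus 2% serum, read in PBS. Timing: 1 h cell adhesion before compound, then overnight fibronectin incubation. Compound: single dose, pinned. Read-out basis: inhibition from reduced deposited-fibronectin fluorescence.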
* = called active by the depositor; ? = inconclusive; · = not tested or not shown; + = active, no number; ! = a repeat was not active.

SMILES | CaV13 ICDI inh | Glyco luc inh | RAD54 inh | RAD52 inh | FN deposit inh
COc1cc(C(c2c(C(=O)O)[nH]c3ccccc23)c2c(C(=O)O)[nH]c3ccccc23)ccc1OCc1ccccc1 | 103.3* | -0.1 | 15.0 | -11.2 | 7.4
CCOCCCNc1nc2nc3ccc(C)cn3c(=O)c2cc1C(=O)NCC1CCCO1 (stereo not drawn) | + | 6.3 | · | -7.3 | 1.9
CO[C@H]1CN(C)C(=O)c2ccc(NC(=O)NC(C)C)cc2OC[C@@H](C)N(Cc2cocn2)C[C@H]1C | · | · | -6.5 | · | -1.2
CCNC(=O)C[C@H]1CC[C@H]2[C@H](COc3ccc(NC(=O)c4cccc(OC)c4)cc3C(=O)N2C)O1 | · | · | 2.8 | 3.9 | 9.5
CN(C)C(=O)C[C@@H]1CC[C@@H]2[C@H](COC[C@H](O)CN2C(=O)c2ccncc2)O1 | · | · | 2.4 | 69.8* | 7.8
COCC#Cc1cnc2c(c1)C(=O)N([C@@H](C)CO)C[C@@H](C)[C@@H](CN(C)C(=O)c1ccc(F)cc1)O2 | · | · | 2.6 | -0.3 | -7.7
O=C(C[C@@H]1C=C[C@@H](NC(=O)Nc2cc(F)ccc2F)[C@H](CO)O1)NCc1ccccn1 | · | · | 1.0 | -4.4 | ·
Cc1ccc(-n2nc(C)c(NC(=O)CCl)c2C)cc1 | -4.2 | 55.4* | -4.0 | · | 6.9
CCC(=O)N1CC(=O)N2[C@H](CO)[C@@H](c3ccc(C#Cc4cccc(OC)c4)cc3)[C@@H]2C1 | · | · | · | -19.0 | ·
COc1ccc(C#Cc2ccc([C@@H]3[C@H](CO)N4CCCCN(C(=O)Nc5cccc(F)c5)C[C@@H]34)cc2)cc1 | · | · | 32.6 | -20.5 | ·
O=C(/C=C/c1ccccc1Cl)c1ccc(O)cc1 | -3.8 | 30.4* | -19.0 | -9.8 | 13.4
CCC(C)NC(=S)N1CCN(Cc2ccc3c(c2)OCO3)CC1 (stereo not drawn) | 133.3* | 1.1 | · | -12.2 | -6.2
Cc1c(C(=O)Nc2ccc3oc(-c4cccnc4)nc3c2)oc2ccccc12 | -5.5 | 29.8* | -2.7 | · | 28.2
O=C(NCc1ccc(F)cc1)OC1CC2CC1[C@H]1CCCCN1C2=O (stereo partly drawn) | -5.1 | · | · | -1.0 | 30.3*
COc1cc(/C=C/c2onc(C)c2[N+](=O)[O-])cc(OC)c1OC | -22.3 | 36.7* | · | -44.4 | 15.9
COc1ccc(NC(=O)N(C)C[C@H]2Oc3ncc(C#C[C@@H](C)O)cc3C(=O)N([C@@H](C)CO)C[C@@H]2C)cc1 | · | · | 0.9 | -4.6 | ·
NC(=O)CC(NC(=O)Cc1ccc(Cl)cc1)c1ccc(NC2CCCCC2)c([N+](=O)[O-])c1 (stereo not drawn) | -11.7 | 45.3* | -3.1 | -131.5 | -9.9
O=C(NC1CCC1)[C@H]1[C@H](CO)[C@H]2Cn3c(ccc(-c4ccccc4F)c3=O)[C@H]2N1Cc1ccncc1 | · | · | 12.0 | 71.1* | ·
COc1ccc(OC)c(Nc2c3c(nc4ccccc24)CCC3)c1 | -4.0 | 12.9 | 10.4 | -0.6 | 4.1
O=C(NCc1ccccc1)OC1CC2CC1[C@H]1CCCCN1C2=O (stereo partly drawn) | -5.1 | · | · | -6.6 | -6.5
NC(=O)CC(NC(=O)Cc1ccc(Cl)cc1)c1ccc(NC2CCCC2)c([N+](=O)[O-])c1 (stereo not drawn) | -4.6 | 49.0* | -16.9 | -35.6 | 3.8
Cc1cc2cc(C#N)c(NCCNC(=S)NCCCN3CCOCC3)nc2cc1C | ? | 2.5 | · | 30.8 | -14.1
Cc1ccc(S(=O)(=O)N[C@@H]2C=C[C@@H](CC(=O)NCc3ccncn3)O[C@H]2CO)cc1 | · | · | 4.4 | -15.4 | ·
COc1ccc2c(c1)[C@H]1[C@H](CO2)[C@H](c2ccccc2)[C@]2(C)C(=O)Nc3cc(F)ccc3C(=O)N12 | -9.9 | 40.9* | 0.4 | 10.7 | 5.3
CCCCCCc1cc2cc(-c3nnc(-c4ccccc4O)o3)c(=O)oc2cc1O | 3.7 | -10.7 | 3.1 | · | ·
SMILES | CaV13 ICDI inh | Glyco luc inh | RAD54 inh | RAD52 inh | FN deposit inh
COc1ccccc1NC(=O)N1CCCCN2[C@H](CO)[C@H](c3ccc(-c4ccc(C)cc4)cc3)[C@@H]2C1 | · | · | 2.6 | -9.7 | ·
O=C(N[C@H]1CC[C@H](CC(=O)N2CCc3ccccc3C2)O[C@@H]1CO)C1CC1 | · | · | -10.8 | 7.7 | -11.2
C#CCOCCOCCOCCNc1nc(N2CCN(C(=O)[C@H](CCCN=C(N)N)n3cc(C(N)[C@@H](C)CC)nn3)CC2)nc(N2CCN(C(=O)[C@H](CCC(=O)O)n3cc([C@@H](N)CCCCN)nn3)CC2)n1 (stereo partly drawn) | -9.7 | 0.9 | -21.9 | -93.9 | -3.3
NC(=O)CC(NC(=O)Cc1cccc2ccccc12)c1ccc(NC2CCC2)c([N+](=O)[O-])c1 (stereo not drawn) | -12.1 | 3.1 | 0.1 | -33.5 | -3.4
COC1=CC(=O)c2nc(Cl)ccc2C1=O | -5.6 | -18.0 | · | 13.6 | 9.7
O=C(N/N=C/c1cccs1)c1cccc(NC(=O)c2ccc(Cl)cc2)c1 | 3.1 | · | · | 1.1 | 35.2*
COc1cc(CN2CC3(CN(C)C3)c3c([nH]c4cc(OC)ccc34)[C@@H]2CO)cc(OC)c1 | · | · | · | 53.8* | ·
COc1ccc(Nc2nc(N3CCCC3)nc3ccccc23)c(OC)c1 | -4.5 | 99.3* | 99.5* | · | 3.6
C[C@@H]1CN([C@H](C)CO)C(=O)CCCn2cc(nn2)CO[C@@H]1CN(C)C(=O)Nc1ccc(N2CCN(C)CC2)cc1 | · | · | 1.6 | 3.2 | 1.8
O=C(NCCCN1CCOCC1)c1c(O)c2cc(Br)cc(Br)c2[nH]c1=O | · | 1.3 | 4.1 | · | ·
O=C(Nc1ccc2oc(-c3cccnc3)nc2c1)c1ccc(Br)o1 | -5.4 | -1.9 | 1.0 | · | ·
CCOc1ccc(NCc2cccn2-c2nnc(N3CCC(C(=O)NCCCN4C(C)CCCC4C)CC3)s2)cc1 (stereo not drawn) | -4.2 | 0.9 | 15.6 | 64.4* | 25.3
COC(=O)c1c(N)n(CCCN2CCOCC2)c2nc3ccccc3nc12 | -3.1 | 10.6 | 79.3* | · | 0.7
COc1ccc(C(=O)NC2CCCCCC2)cc1S(=O)(=O)N1CCCc2ccccc21 | · | -5.8 | 1.1 | · | ·
CCN(CC)c1ccc(/C=C2\C(=O)N(c3nnc(C)c(=O)[nH]3)N=C2C)cc1 | -13.5 | 43.1* | 7.3 | -61.4 | 2.8
NC(=O)CC(NC(=O)c1ccccc1)c1ccc(NC2CCCC2)c([N+](=O)[O-])c1 (stereo not drawn) | -10.7 | 2.9 | 7.1 | -7.6 | -3.6
COc1ccc2c(c1)C(=O)N1[C@H]3c4cc(OC)ccc4OC[C@@H]3[C@H](c3ccccc3)[C@]1(C)C(=O)N2 | -3.1 | 61.5* | 7.1 | -12.1 | 12.6
CCOC(=O)c1cnc2c(C(F)(F)F)cccc2c1NCCCN1CCOCC1 | -4.7 | 1.1 | 11.1 | -8.6 | -11.1
CN(C)c1ccc2c(c1)[C@@H]1C[C@H](CC(=O)NCCN3CCCCC3)O[C@@H](CO)[C@@H]1O2 | · | · | 13.2 | 40.2 | ·
CCOc1cccc(C(=O)Nc2cccc(-c3nnc(-c4ccc(C)cc4)o3)c2)c1 | -8.0 | 98.5* | 9.6 | · | ·
NC(=O)c1c(NC(=O)Cc2ccccc2)sc2c1CCN(Cc1ccccc1)C2 | 39.9* | -4.1 | -19.4 | -160.3 | 4.1
CCNC(=O)Nc1ccc2c(c1)C(=O)N(C)[C@H]1CC[C@@H](CC(=O)NCCN3CCCC3)O[C@H]1CO2 | · | · | -7.4 | · | -5.6
